The text below walks through data of ChEMBL document CHEMBL1142419, “Antimycobacterial activities of novel 2-(sub)-3-fluoro/nitro-5,12-dihydro-5-oxobenzothiazolo[3,2-a]quinoline-6-carboxylic acid” (Bioorg Med Chem, 2008).

Data set [1] has as its system Mycobacterium tuberculosis. The data set is described as follows: Antimycobacterial activity against Mycobacterium tuberculosis ATCC 35801 infected in CD1 mouse assessed as bacterial load in lung at 50 mg/kg, ip after 10 days. The format is functional. To be noted: route intraperitoneal. In short, it runs like this:
(§1)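 Six-week-old female CD-1 mice, six per group, infected intravenously via caudal vein with ~10⁷ viable M. tuberculosis ATCC 35801. Intraperitoneal dosing began 10 days after inoculation and ran 10 days. On day 35 post-infection, spleens and right lungs were removed and homogenized. Serial 10-fold dilutions were plated on 7H10 agar (37 °C, ambient air, 4 weeks). Log CFU compared against vehicle-treated controls.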

For data set [2], the system named is Mycobacterium tuberculosis. The data set is described as follows: Antimycobacterial activity against Mycobacterium tuberculosis ATCC 35801 infected in CD1 mouse assessed as bacterial load in spleen at 50 mg/kg, ip after 10 days. The format is functional. The following applies: route intraperitoneal. The method in brief: as §1
A short description of data set [3]: Inhibition of Mycobacterium smegmatis DNA gyrase supercoiling activity. The arrangement: species or system Mycolicibacterium smegmatis.
In data set [4] the test system is Mus musculus. The data set is described as follows: Phototoxicity in Swiss albino mouse assessed as ear thickness at 140 mg/kg, po after 4 hrs of irradiation. Further details: dose 140 mg/kg, route oral. To be noted: in vivo. The format is organism-based. In short, it runs like this:
(§2)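 Female Swiss albino mice (about 2 months, 20–25 g), fasted at least 18 h, received a single oral gavage of 140 mg/kg. Groups: six per group; lomefloxacin HCl 140 mg/kg; vehicle 0.5% aqueous sodium carboxymethylcellulose at 10 ml/kg. Mice were UV-irradiated for 4 h (about 18 J/cm²). Both ears were scored for erythema, edema and ear thickness (left/right averaged) pre-dose, at end of irradiation, and at about 24, 48, 72 and 96 h. Ear thickness change from baseline was tested by Student's t-tests.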

In data set [5] the test system is Mus musculus. As to the kind of experiment: Phototoxicity in Swiss albino mouse assessed as ear thickness at 140 mg/kg, po after 24 hrs of irradiation. To be noted: in vivo. The format is organism-based. The arrangement: dose 140 mg/kg, route oral. The method in brief:
as §2

In data set [6] the test system is Mus musculus. The data set is described as follows: Phototoxicity in Swiss albino mouse assessed as ear thickness at 140 mg/kg, po after 48 hrs of irradiation. The format is organism-based. Further details: dose 140 mg/kg, route oral. The following applies: in vivo. In short, it runs like this: as §2
For data set [7], the system named is Mus musculus. The data set is described as follows: Phototoxicity in Swiss albino mouse assessed as ear thickness at 140 mg/kg, po after 72 hrs of irradiation. Further details: dose 140 mg/kg, route oral. The format is organism-based. The following applies: in vivo. In short, it runs like this: as §2
Data set [8] concerns Mus musculus. As to the kind of experiment: Phototoxicity in Swiss albino mouse assessed as ear thickness at 140 mg/kg, po after 96 hrs of irradiation. The format is organism-based. The arrangement: dose 140 mg/kg, route oral. The following applies: in vivo. In short, it runs like this:
as §2

The subject of data set [9] is Mus musculus. The data set is described as follows: Phototoxicity in Swiss albino mouse assessed as erythema incidence at 140 mg/kg, po after 24 hrs of irradiation. The format is organism-based. The arrangement: dose 140 mg/kg, route oral. The following applies: in vivo. In short, it runs like this:
as §2

Data set [10] concerns Mus musculus. As to the kind of experiment: (§3) Phototoxicity in Swiss albino mouse assessed as erythema incidence at 140 mg/kg, po after 48 hrs of irradiation. The format is organism-based. Further details: dose 140 mg/kg, route oral. The following applies: in vivo. The method in brief: as §2
Data set [11] deals with Mus musculus. The data set is described as §3. The format is organism-based. Further details: dose 140 mg/kg, route oral. To be noted: in vivo. In short, it runs like this:
as §2
This is another data set of the same source.

Data set [12] deals with Mus musculus. The data set is described as follows: Phototoxicity in Swiss albino mouse assessed as erythema incidence at 140 mg/kg, po after 96 hrs of irradiation. The arrangement: dose 140 mg/kg, route oral. The format is organism-based. To be noted: in vivo. In short, it runs like this: as §2
Data set [13] deals with Mycobacterium tuberculosis. The data set is described as follows: Antimycobacterial activity against Mycobacterium tuberculosis H37Rv by agar dilution method. The format is functional. In short, it runs like this:
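MIC by agar dilution on Middlebrook 7H11 agar supplemented with OADC, following an NCCLS-like procedure, run in duplicate. The MDR-TB clinical isolate was resistant to isoniazid, rifampicin, ethambutol and ofloxacin.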
(In agar dilution the substance is mixed into plates at graded concentrations.)

The test system of data set [14] is Mycolicibacterium smegmatis. As to the kind of experiment: Antimycobacterial activity against Mycobacterium smegmatis MC2 by agar dilution method. The format is functional. In short, it runs like this:
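Agar dilution on Middlebrook 7H11 agar supplemented with OADC, following an NCCLS-like procedure; MIC determined in duplicate against M. smegmatis ATCC 14468 (MC²).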

For the next data set, the system named is Vero. As to the kind of experiment: Cytotoxicity against african green monkey Vero cells after 72 hrs by MTT assay. The format is cell-based. The following applies: Chlorocebus sabaeus. The method in brief: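 Vero mammalian cells were exposed to compounds for 72 h, with testing at 62.5 µg/ml. Viability was read as cellular conversion of MTT to formazan (non-radioactive cell proliferation kit), and IC50 was reported.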
(Tetrazolium dyes change colour on reduction, which living cells bring about.)

A short description of data set [15]: Selectivity index, ratio of IC50 for african green monkey Vero cells to MIC for Mycobacterium tuberculosis H37Rv. The format is functional. In short, it runs like this:
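Vero cells were exposed for 72 h, with viability read by MTT conversion to formazan to give the IC50. The MIC against H37Rv was by duplicate agar dilution on OADC-supplemented Middlebrook 7H11 agar. Index = Vero IC50 / MIC.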

Data set [16] concerns Mycobacterium tuberculosis. The data set is described as follows: Antimycobacterial activity against Mycobacterium tuberculosis ATCC 35801 infected in CD1 mouse assessed as bacterial load in lung at 25 mg/kg, ip after 10 days. The format is functional. The following applies: route intraperitoneal. In short, it runs like this:
as §1

The test system of data set [17] is Mycobacterium tuberculosis. The data set is described as follows: Antimycobacterial activity against Mycobacterium tuberculosis ATCC 35801 infected in CD1 mouse assessed as bacterial load in spleen at 25 mg/kg, ip after 10 days. The format is functional. To be noted: route intraperitoneal. The method in brief:
as §1

≈ marks a conversion by molar mass, not a printed value.

For orientation: IC50 means the point on the concentration scale where inhibition reaches its midpoint. The MIC is the lowest concentration found to suppress growth. Consider `CCN(CC)C(=O)C1CCCN(c2cc3c(cc2F)c(=O)c(C(=O)O)c2sc4ccccc4n23)C1` (stereo unspecified), for which the Log10 cfu in data set [1] came to 5.21; in [2] it was 5.9. Also, the values for the IC50 (in [3]; in the data set on Vero) were 40 µg/mL (≈ 80.7 µM) and 126 µM, respectively. The Activity with Mus musculus [4] is 0.29 mm; in the data set on Mus musculus [5], 0.29 mm; in the data set on Mus musculus [6], 0.29 mm; in the data set on Mus musculus [7] it was 0.3 mm; in the data set on Mus musculus [8], 0.28 mm; with Mus musculus [9], “Non-toxic”. The Activity result in the data set on Mus musculus [10], with Mus musculus [11] and in the data set on Mus musculus [12] was “Non-toxic” in each case. Besides, the MIC in data set [13] was determined as 0.18 µM (≈ 0.0892 µg/mL); in data set [14], 3.15 µM (≈ 1.56 µg/mL). Moreover, the Selectivity index in [15] is 1576.
For the compound `COc1c(N2CCNC(C)C2)c(F)cc2c(=O)c(C(=O)O)cn(C3CC3)c12` (stereo unspecified) [GATIFLOXACIN], the Log10 cfu in data set [1] is 6.02; in data set [2], 6.92. The values for the minimum inhibitory concentration (MIC) in [13] and in [14] were 1.04 µM (≈ 0.39 µg/mL) and 2.08 µM (≈ 0.781 µg/mL), respectively. This compound also had an IC50 with Vero of over 155 µM.
For the compound `NNC(=O)c1ccncc1` [ISONIAZID], the Log10 cfu turned out to be 5.86 in data set [16] and 4.71 in data set [17]. Also, the MIC in data set [13] is 0.36 µM (≈ 0.0494 µg/mL); in data set [14] it was 45.6 µM (≈ 6.25 µg/mL). The 50% inhibitory concentration (IC50) in the data set with Vero is over 456 µM.
